S1P3 antag – S1P3 (human) receptor antagonism; AID 485; inhibition, % at 4.98 µM; Q99500; CHO S1P3 NFAT-BLA reporter, FRET fluorescence, antagonist mode; hit rate 0.27% among 170,000;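 active means inhibition above the plate cutoff, the mean inhibition of test wells on that plate plus 3 SD, cut at about 28% in these data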;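 further: cells challenged with S1P at its EC80 of 0.8 µM; blue over green emission ratio from cleaved BLA substrate after 4 h stimulation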
Target sequence (Q99500 whole entry, looked up): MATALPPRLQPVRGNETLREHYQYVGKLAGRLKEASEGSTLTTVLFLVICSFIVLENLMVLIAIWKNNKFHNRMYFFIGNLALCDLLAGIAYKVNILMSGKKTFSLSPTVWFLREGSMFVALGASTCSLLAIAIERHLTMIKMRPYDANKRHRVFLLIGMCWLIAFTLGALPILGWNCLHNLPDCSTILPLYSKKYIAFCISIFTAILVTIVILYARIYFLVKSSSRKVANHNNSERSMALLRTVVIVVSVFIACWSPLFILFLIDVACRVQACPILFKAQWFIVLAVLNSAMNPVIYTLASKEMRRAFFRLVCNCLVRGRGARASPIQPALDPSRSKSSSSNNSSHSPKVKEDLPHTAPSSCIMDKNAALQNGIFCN
Hsp70 activator – transcriptional activators of Hsp70; HeLa Hsp70 promoter luciferase reporter, luminescence; scaled: vehicle 0, proteasome-inhibitor control 100%; activation, % at 10 µM; hit rate 0.04% among 200,000; AID 1203;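 active means activation above the mean across all tested compounds plus 3 SD, cutoff set per campaign, cut at about 5.5% in these data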
Mdm2 ligase inh – inhibitors of human Mdm2 E3 ubiquitin ligase. Q00987. cell-based MDM2 ubiquitination luciferase reporter, 2 h; 0 = plate control, 100 = twice control, blank-subtracted. signal enhancement, % at 5 µM. hit rate 0.11% among 210,000;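 active means signal enhancement of 30% or more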;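 further: luminescence tracks abundance of the self-degrading MDM2-luciferase fusion protein; higher signal means inhibition of MDM2 E3 ligase activity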
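system = mammalian cells stably expressing self-ubiquitinating, self-degrading MDM2 E3–luciferase fusion | quantity = 2000 cells per well seeded | incubation = 4 h cell settling then 2 h compound exposure, 37 °C | signal = SteadyLite luminescence, 15 min reagent step | benchmarks = plate control and blank wells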
CHOP inh – CHOP inhibition in unfolded protein response; inhibition, % at 10 µM; CHO-K1 CHOP-promoter luciferase, tunicamycin-induced, 15-18 h; hit rate 3.8% among 220,000;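 active means compounds that reduced the stress-induced luciferase reporter signal by more than about 70% of percent inhibition, limit read from the data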
CHOP inh conf – confirmation of CHOP induction inhibitors | shares compounds with CHOP inh | CHO-CHOP promoter luciferase reporter, tunicamycin-induced, luminescence | inhibition, % at 10 µM | hit rate 45% among 2,100;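 active means mean of three repeat readings of reporter signal inhibition above a set limit, cut at about 70% in these data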
Of the large screens only hits and unclear results are named; the others gave an inactive call (follow-up assays come after a bar, where shown). Compounds with a hit are over-represented: about 4% of the library has one in this group of screens.

Cc1cc(C(=O)NCC(=O)OCC(=O)Nc2ccc(OC(F)F)cc2)ccc1[N+](=O)[O-]	none
CCCCOc1ccc(CC2CCC(=O)NC2=O)cc1 (configuration not stated)	none
O=C(CCn1nc(-c2ccc(Cl)cc2)c2ccccc2c1=O)NN1CCOCC1	none (no result: Hsp70 activator)
O=C(Nc1ccc([N+](=O)[O-])cc1)Nc1ccc(OC(F)F)c(Cl)c1	CHOP inh 106 | CHOP inh conf 125
CN(C)c1ccc(/C=C2\SC(=O)N(CCc3nnc(N)s3)C2=O)cc1	CHOP inh 100 (no result: Hsp70 activator, Mdm2 ligase inh) | CHOP inh conf 127
CCCCC(=O)Nc1ccc(C(=O)NNC(=O)c2ccccc2Br)cc1	none (no result: S1P3 antag)
N#C/C(=N\Nc1ccccc1F)c1nc(-c2ccccc2)cs1	none
Cc1ccc(SCCNS(=O)(=O)c2ccc(F)cc2)cc1	CHOP inh 97 | CHOP inh conf inactive
Cc1cc(=O)oc2cc(OCC(=O)OCC(=O)Nc3ccc4ccccc4c3)ccc12	none
CC1=CC(C)(C)Nc2ccc(OC(=O)CCN3C(=O)c4ccccc4C3=O)cc21	CHOP inh 108 | CHOP inh conf inactive
CCC(=O)Nc1cccc(-c2cnc3ccccc3n2)c1	none (no result: S1P3 antag)
O=C(CCl)c1ccc(Cc2ncc(C(F)(F)F)cc2Cl)s1	CHOP inh 104 (no result: S1P3 antag) | CHOP inh conf inactive
O=C(NCc1ccc(-n2cccc2)cc1)c1cccc(F)c1	none
O=C(NCc1nnc(SCC(=O)N2CCCc3ccccc32)o1)c1c(F)cccc1Cl	none
CCOC(=O)c1oc2ccc(/C=N/O)c(Cl)c2c1C	CHOP inh 104 | CHOP inh conf inactive
CCN(CCNC(=O)C1CCCN(Cc2nc(-c3ccc(OC)cc3)oc2C)C1)c1ccccc1 (configuration not stated)	none
CCCCn1c(SCc2nc(N)nc(N3CCCCC3)n2)nc2c1c(=O)n(C)c(=O)n2C	CHOP inh 98 | CHOP inh conf inactive
COc1ccc(Cn2c(SCc3cc(C)ccc3C)nc3cc(OC)c(OC)cc3c2=N)cc1	CHOP inh 104 (no result: S1P3 antag) | CHOP inh conf 123
COc1cc(/C=C/C(=O)Oc2coc(CSc3ncccn3)cc2=O)cc(OC)c1OC	none
Cc1ccc(C(=O)CSc2nc3ccccc3c(=O)[nH]2)cc1C	none
COc1cc(CNCCCN2CCOCC2)c(Br)cc1OCC(=O)Nc1ccccc1C	none
CCCOc1ccc(N2C(=O)CC(SC(=NCC)Nc3cccc(F)c3)C2=O)cc1 (configuration not stated)	CHOP inh 105 (no result: S1P3 antag) | CHOP inh conf 108
Cc1ccc(-c2nc3cc(NS(=O)(=O)c4ccc(C)cc4)ccc3o2)cc1	CHOP inh 105 (no result: S1P3 antag) | CHOP inh conf 80
CCCCNS(=O)(=O)c1ccc2nc(-c3cccnc3)cc(C(=O)NC3CCCC3)c2c1	CHOP inh 102 (no result: Hsp70 activator, Mdm2 ligase inh) | CHOP inh conf 107
O=C(Nc1ccc(OC(F)F)c(Cl)c1)Nc1ccc2c(c1)OCO2	CHOP inh 106 | CHOP inh conf inactive
COC(=O)CNc1nc(Cl)nc(Nc2ccc(C)cc2)n1	none
CC(C)(C)c1ccc(C2CC2C(=O)N/N=C\c2cc3ccccc3nc2Cl)cc1 (configuration not stated)	none (no result: S1P3 antag)
CSc1ccc(/C=N/n2c(Cc3ccc(Br)cc3)n[nH]c2=S)cc1	CHOP inh 101 | CHOP inh conf inactive
CNC(=O)/C(C#N)=C/c1ccc(-c2ccc(Cl)cc2)o1	CHOP inh 97 | CHOP inh conf inactive
CCc1ccc(NC(=O)C(CC)Sc2nc3cc4c(cc3c(=O)n2Cc2ccco2)OCO4)cc1 (configuration not stated)	CHOP inh 96 (no result: S1P3 antag) | CHOP inh conf inactive
Cn1c(C(C#N)C(=O)c2ccco2)nc2ccccc21 (configuration not stated)	none
CCCc1cc(-c2nc(N)ncc2-c2ccc3c(c2)OCCCO3)c(O)cc1OC	CHOP inh 106 (no result: S1P3 antag) | CHOP inh conf 122
COc1cc(/C=C(\C#N)C(=O)N2CCOCC2)ccc1OCc1ccccc1	none
NC(=S)N/N=C1\CCOc2ccc(F)cc21	none (no result: Hsp70 activator)
Cc1ccc(-c2ccc(/C=C3/NC(=O)NC3=O)o2)cc1[N+](=O)[O-]	CHOP inh 98 | CHOP inh conf inactive
O=C(NC(c1ccccc1)c1c(O)ccc2ccccc12)c1ccccc1Cl (configuration not stated)	CHOP inh 107 (no result: S1P3 antag) | CHOP inh conf 125
Cc1cccc(N2CCN(C3=NC(=O)/C(=C\c4cn[nH]c4-c4ccccc4)S3)CC2)c1	CHOP inh 102 | CHOP inh conf inactive
COC(=O)c1sc(NC(=O)c2ccc([N+](=O)[O-])o2)c(C#N)c1C	none (no result: Hsp70 activator, Mdm2 ligase inh)

Source: PubChem
